Each structure is given as a SMILES string. The source made the active and inactive calls. The rule behind the calls is not given here.

Test [1] deals with T1, DNA topoisomerase 1 (Homo sapiens) (UniProt P11387).
T1 sequence (whole entry): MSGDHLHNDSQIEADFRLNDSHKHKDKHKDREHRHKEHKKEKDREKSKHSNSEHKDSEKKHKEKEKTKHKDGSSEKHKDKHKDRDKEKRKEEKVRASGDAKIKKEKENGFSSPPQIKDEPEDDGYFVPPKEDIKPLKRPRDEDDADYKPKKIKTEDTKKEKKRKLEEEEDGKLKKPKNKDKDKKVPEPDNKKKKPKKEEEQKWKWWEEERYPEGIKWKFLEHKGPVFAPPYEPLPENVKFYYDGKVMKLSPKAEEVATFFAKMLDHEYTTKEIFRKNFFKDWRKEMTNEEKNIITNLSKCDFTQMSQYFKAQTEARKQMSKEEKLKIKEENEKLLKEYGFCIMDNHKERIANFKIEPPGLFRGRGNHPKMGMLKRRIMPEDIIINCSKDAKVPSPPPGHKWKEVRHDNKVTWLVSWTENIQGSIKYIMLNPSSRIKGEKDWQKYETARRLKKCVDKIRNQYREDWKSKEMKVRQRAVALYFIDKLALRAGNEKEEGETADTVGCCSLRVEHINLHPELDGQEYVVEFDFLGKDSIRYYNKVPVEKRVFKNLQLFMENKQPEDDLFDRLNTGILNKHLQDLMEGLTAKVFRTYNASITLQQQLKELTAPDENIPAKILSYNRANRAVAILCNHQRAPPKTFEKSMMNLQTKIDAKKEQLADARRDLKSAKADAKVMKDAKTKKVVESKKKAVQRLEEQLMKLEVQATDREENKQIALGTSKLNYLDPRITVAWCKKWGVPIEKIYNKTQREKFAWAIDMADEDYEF
In words: Inhibition of topoisomerase1 (unknown origin)-mediated pBR322 DNA relaxation at 50 uM after 15 mins by agarose gel electrophoresis. In short, it runs like this: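 Relaxation of supercoiled pBR322 plasmid by purified Top1 with compound at 50 μM; camptothecin 50 μM as reference; DNA-only and DNA + enzyme lanes as controls; gel read-out; repeated 3 times.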

Test [2] addresses Histone deacetylase 3/Nuclear receptor corepressor 2 (HDAC3/NCoR2) (Homo sapiens, UniProt O15379). In words: Inhibition of recombinant C-terminal His-tagged full length human HDAC3/NcoR2 complex expressed in baculovirus infected insect Sf9 cells using fluorogenic HDAC substrate 3 after 30 mins by fluorescence assay.
For test [3], the target named is Histone deacetylase 1 (Homo sapiens, UniProt Q13547). In words: Inhibition of recombinant full length human HDAC1 (1 to 482) expressed in baculovirus infected insect Sf9 cells using fluorogenic HDAC substrate 3 after 30 mins by fluorescence assay.
Histone deacetylase 1, sequence (Q13547 whole entry): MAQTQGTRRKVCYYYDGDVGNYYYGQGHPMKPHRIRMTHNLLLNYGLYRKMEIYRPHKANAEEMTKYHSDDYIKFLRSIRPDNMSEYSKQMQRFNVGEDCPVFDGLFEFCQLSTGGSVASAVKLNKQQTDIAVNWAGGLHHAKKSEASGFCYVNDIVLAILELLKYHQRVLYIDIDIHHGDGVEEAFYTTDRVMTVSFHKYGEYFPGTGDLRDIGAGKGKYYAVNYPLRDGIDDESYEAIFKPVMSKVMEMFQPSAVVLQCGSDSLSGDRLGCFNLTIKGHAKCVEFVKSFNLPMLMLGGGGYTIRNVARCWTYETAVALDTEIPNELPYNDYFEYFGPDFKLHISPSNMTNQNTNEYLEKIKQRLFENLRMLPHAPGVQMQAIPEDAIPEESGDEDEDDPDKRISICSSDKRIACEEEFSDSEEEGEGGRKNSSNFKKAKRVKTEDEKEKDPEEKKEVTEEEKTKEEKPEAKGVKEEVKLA
Test [4] can be described thus: Cytotoxicity against HLF assessed as growth inhibition after 72 hrs by MTT assay. The note with it: Homo sapiens. In kind it is functional. (Tetrazolium assays rely on reduction of a dye to a coloured formazan, in cell work by metabolically active cells.)
Test [5] concerns MDA-MB-231. In words: Cytotoxicity against human MDA-MB-231 cells assessed as growth inhibition after 72 hrs by MTT assay. In kind it is functional, cell-based. The note with it: MDA-MB-231, 72 h.
Test [6] addresses T2, Histone deacetylase 8 (Homo sapiens, UniProt Q9BY41).
T2 sequence (Q9BY41 whole entry): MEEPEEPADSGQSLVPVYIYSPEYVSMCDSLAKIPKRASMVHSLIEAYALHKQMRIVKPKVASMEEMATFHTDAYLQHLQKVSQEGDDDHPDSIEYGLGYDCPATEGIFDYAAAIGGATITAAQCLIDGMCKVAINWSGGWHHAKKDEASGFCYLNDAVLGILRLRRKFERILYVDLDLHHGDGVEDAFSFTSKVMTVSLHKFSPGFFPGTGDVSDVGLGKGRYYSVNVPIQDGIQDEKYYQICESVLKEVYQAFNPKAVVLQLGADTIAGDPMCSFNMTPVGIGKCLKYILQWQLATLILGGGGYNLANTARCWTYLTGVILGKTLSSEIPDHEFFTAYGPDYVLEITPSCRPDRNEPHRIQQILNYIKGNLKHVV
In words: Inhibition of recombinant C-terminal His-tagged full length human HDAC8 expressed in baculovirus infected insect Sf9 cells using fluorogenic HDAC class 2a substrate after 30 mins by fluorescence assay.

Test [7] deals with DNA topoisomerase 2-alpha (Homo sapiens) (UniProt P11388). In words: Inhibition of topoisomerase-2alpha (unknown origin)-mediated pBR322 DNA relaxation at 50 uM after 30 mins by agarose gel electrophoresis. In short, it runs like this: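 Purified Top2α relaxation of supercoiled pBR322 plasmid with compound at 50 μM; etoposide 50 μM as reference; DNA-only and DNA + enzyme lanes as controls; gel read-out; repeated 3 times.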
DNA topoisomerase 2-alpha (Homo sapiens), sequence (P11388 whole entry): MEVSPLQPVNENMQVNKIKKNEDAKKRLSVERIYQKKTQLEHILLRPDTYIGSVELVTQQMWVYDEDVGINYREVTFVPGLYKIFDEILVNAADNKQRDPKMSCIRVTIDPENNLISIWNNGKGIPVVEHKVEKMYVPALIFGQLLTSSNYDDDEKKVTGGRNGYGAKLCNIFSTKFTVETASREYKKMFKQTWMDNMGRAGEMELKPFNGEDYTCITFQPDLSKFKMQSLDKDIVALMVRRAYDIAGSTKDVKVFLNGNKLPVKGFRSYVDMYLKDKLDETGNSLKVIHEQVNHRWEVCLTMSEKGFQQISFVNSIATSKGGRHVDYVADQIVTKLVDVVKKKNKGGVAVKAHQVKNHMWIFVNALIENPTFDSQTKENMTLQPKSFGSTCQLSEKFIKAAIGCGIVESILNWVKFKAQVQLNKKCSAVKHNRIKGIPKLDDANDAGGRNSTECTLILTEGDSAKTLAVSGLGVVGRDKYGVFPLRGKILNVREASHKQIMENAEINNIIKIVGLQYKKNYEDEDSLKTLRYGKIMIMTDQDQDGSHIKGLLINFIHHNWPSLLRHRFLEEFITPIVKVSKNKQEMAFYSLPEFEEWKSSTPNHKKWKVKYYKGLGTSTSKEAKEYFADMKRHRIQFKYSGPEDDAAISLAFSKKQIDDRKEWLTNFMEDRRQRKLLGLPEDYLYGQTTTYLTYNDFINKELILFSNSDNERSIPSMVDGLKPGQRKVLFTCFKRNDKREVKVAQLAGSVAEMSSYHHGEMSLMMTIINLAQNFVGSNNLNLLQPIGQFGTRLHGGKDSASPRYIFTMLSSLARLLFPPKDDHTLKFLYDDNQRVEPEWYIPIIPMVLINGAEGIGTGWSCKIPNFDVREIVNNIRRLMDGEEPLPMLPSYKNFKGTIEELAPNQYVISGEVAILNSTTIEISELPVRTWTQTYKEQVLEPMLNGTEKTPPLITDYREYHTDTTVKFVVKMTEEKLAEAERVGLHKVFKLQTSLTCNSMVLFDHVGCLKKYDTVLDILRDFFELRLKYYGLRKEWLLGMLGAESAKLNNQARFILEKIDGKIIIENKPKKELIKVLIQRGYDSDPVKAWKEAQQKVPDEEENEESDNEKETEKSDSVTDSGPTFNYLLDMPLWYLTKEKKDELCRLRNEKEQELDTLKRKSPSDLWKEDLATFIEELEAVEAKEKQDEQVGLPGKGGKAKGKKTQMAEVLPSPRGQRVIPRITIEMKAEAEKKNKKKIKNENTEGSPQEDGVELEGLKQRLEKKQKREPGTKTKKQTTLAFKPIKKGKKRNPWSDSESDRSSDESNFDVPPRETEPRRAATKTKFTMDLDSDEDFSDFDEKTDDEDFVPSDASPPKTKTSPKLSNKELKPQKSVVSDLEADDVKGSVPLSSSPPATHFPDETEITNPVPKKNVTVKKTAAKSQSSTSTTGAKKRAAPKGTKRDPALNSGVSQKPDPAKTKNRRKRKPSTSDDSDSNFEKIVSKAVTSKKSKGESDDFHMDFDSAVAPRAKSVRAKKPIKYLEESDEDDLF

Test [8] concerns the target Histone deacetylase (Homo sapiens) (UniProt Q13547+O15379+Q9UBN7+Q92769+Q9UQL6+Q8WUI4+Q9BY41+Q96DB2+P56524+Q9UKV0+Q969S8). In words: Inhibition of HDAC in human HCT116 cells assessed as induction of histone H3 hyperacetylation at 2.5 to 5 uM after 24 to 48 hrs by Western blot analysis. In kind it is cell-based. The following applies: HCT-116. In short, it runs like this:
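HCT116 cells treated 24 h with compound at 2.5 or 5 μM alongside an untreated control; lysates probed by Western blot for acetylated histone H3.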
A general note: A western blot detects proteins with antibodies after separation by electrophoresis.

Histone deacetylase 3/Nuclear receptor corepressor 2 (HDAC3/NCoR2), sequence (O15379 whole entry): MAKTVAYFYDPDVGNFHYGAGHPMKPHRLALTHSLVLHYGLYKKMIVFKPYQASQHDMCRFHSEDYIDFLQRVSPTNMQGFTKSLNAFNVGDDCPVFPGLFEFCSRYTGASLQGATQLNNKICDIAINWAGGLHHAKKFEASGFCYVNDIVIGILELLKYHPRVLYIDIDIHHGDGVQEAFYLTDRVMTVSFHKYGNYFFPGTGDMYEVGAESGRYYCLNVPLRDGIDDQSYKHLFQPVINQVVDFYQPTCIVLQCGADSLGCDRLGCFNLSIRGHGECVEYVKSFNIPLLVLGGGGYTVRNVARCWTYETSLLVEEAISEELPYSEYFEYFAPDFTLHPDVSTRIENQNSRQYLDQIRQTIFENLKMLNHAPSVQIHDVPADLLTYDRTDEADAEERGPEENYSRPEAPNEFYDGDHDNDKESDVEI
Histone deacetylase 3/Nuclear receptor corepressor 2 (HDAC3/NCoR2), sequence (Q9Y618 whole entry, further chain): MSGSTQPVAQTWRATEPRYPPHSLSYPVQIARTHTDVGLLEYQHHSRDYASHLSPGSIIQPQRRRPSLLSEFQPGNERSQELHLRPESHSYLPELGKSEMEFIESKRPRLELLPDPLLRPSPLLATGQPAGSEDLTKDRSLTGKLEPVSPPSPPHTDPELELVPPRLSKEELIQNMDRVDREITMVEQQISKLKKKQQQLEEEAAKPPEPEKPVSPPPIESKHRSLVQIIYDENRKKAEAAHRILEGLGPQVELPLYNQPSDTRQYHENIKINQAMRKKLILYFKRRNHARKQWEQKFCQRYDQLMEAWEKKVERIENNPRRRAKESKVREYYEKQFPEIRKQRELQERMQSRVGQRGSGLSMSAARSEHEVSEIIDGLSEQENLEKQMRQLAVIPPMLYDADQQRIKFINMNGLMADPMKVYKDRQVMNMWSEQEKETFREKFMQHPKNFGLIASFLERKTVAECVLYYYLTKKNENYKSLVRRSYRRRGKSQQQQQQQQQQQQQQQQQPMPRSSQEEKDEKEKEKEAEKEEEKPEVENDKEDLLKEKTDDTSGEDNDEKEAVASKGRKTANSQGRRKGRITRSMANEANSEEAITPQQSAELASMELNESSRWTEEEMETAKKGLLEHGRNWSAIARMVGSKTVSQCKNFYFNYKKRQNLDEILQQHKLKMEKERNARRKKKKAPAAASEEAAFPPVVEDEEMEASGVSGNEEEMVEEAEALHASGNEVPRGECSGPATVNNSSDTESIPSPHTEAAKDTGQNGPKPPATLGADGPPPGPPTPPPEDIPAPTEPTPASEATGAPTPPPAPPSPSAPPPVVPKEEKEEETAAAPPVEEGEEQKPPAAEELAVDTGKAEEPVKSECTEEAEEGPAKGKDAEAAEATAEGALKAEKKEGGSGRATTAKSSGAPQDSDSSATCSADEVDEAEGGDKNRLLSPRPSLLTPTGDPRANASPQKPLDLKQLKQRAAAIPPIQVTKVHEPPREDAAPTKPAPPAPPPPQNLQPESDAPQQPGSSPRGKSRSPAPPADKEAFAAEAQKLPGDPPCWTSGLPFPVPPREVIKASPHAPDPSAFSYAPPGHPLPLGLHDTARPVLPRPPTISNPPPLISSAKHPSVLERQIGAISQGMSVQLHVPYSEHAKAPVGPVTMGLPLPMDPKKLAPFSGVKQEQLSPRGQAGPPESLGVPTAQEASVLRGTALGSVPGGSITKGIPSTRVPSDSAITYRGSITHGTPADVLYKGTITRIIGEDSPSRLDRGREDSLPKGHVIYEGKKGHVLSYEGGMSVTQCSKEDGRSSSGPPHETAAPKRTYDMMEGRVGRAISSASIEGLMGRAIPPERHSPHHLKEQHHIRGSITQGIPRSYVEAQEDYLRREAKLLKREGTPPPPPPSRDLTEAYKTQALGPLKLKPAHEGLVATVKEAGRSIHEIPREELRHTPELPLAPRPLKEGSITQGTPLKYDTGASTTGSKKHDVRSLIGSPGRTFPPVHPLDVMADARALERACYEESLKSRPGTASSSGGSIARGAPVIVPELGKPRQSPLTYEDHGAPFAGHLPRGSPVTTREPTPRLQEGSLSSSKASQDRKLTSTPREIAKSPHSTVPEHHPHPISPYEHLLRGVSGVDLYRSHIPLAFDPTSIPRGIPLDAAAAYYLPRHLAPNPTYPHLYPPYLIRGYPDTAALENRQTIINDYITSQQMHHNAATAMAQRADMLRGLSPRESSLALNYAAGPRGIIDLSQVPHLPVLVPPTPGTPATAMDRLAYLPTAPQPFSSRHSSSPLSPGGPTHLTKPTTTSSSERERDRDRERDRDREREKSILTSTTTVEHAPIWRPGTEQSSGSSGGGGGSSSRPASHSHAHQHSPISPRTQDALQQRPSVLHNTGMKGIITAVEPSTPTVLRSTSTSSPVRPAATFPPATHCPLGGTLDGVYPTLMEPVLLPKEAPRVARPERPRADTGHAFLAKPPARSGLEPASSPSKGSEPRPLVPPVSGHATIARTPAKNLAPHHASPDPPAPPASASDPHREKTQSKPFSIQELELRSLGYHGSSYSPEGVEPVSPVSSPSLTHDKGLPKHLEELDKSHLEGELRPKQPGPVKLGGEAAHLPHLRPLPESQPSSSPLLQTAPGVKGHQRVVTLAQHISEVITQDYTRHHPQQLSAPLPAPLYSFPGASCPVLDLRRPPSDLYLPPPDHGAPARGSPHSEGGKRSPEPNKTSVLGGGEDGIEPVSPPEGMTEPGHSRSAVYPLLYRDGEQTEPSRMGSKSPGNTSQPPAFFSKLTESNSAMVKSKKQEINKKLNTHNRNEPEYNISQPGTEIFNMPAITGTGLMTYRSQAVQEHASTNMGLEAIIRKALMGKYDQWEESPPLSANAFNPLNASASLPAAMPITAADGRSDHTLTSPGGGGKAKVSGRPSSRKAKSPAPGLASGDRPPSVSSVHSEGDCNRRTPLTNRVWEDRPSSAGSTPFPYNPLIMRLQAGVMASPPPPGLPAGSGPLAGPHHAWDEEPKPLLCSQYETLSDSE

With `CN1c2ccc(NCc3ccc(-c4noc(CCCCCCC(=O)NO)n4)cc3)cc2C(=O)N2CCc3c([nH]c4ccc(O)cc34)C21` (stereo not drawn), the inhibition entry in test [1], in test [7] and in test [8] was “Active” each time. Also, the 50% inhibitory concentration (IC50) was 71 nM in test [2]; 24 nM in test [3]; 1300 nM in test [4]; 2300 nM in test [5]; 2500 nM in test [6].

As a reminder, the IC50 is the concentration needed to halve the response being measured.
